This note sets out measurements from ChEMBL document CHEMBL2069295, “Discovery of 6-substituted 4-anilinoquinazolines with dioxygenated rings as novel EGFR tyrosine kinase inhibitors” (Bioorg Med Chem Lett, 2012).

In brackets after ≈: the same amount, converted by molar mass. Activity calls are given as the source filed them. No cut-off for these calls is given here.

The subject of one assay is A-431. Briefly: Antiproliferative activity against human A431 cells after 24 to 48 hrs by WST1 assay. Format: functional, cell-based.
In assay [1] the test system is MCF7. Briefly: cells. To be noted: Homo sapiens.
Assay [2] concerns A549. Briefly: Antiproliferative activity against human A549 cells after 24 to 48 hrs by WST1 assay. The format is functional, cell-based.
The target of assay [3] is T1, Epidermal growth factor receptor (Homo sapiens, UniProt P00533). Briefly: Inhibition of EGFR in human A431 cell lysate using tyrosine/glutamic acid polymer as substrate by ELISA. The arrangement: species or system A-431.
Assay [4] deals with B16-F10. Briefly: cells. The settings on record: Mus musculus.
In assay [5] the target is T1, Epidermal growth factor receptor. Briefly: Inhibition of EGFR in human A431 cells assessed as inhibition of EGF-stimulated autophosphorylation at 100 nM incubated for 1 hr prior to EGF-induction measured after 15 mins by Western blot analysis. The format is cell-based. To be noted: A-431. An outline of the steps:
(§1)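 A431 cells were incubated […] with compound at 10 or 100 nM, then stimulated with EGF. Whole-cell lysates were Western blotted with an anti-phosphotyrosine antibody to detect EGFR autophosphorylation.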

The subject of assay [6] is MCF7. Briefly: Growth inhibition of human MCF7 cells at 10 ug/mL after 24 to 48 hrs by WST1 assay. To be noted: read-out: GI. Format: functional. An outline of the steps: (§2)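 Single-concentration growth inhibition at 10 µg/mL, the top concentration used because higher levels precipitated in culture medium. Three separate experiments, each in triplicate.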
The test system of assay [7] is A549. Briefly: Growth inhibition of human A549 cells at 10 ug/mL after 24 to 48 hrs by WST1 assay. The format is functional. The settings on record: read-out: GI. An outline of the steps:
as §2

Assay [8] relates to B16-F10. Briefly: Growth inhibition of mouse B16F10 cells at 10 ug/mL after 24 to 48 hrs by WST1 assay. The settings on record: read-out: GI. Format: functional. In short, it runs like this:
as §2

Assay [9] deals with Receptor tyrosine-protein kinase erbB-2 (Homo sapiens, UniProt P04626). The assay is described as follows: Inhibition of recombinant HER2 expressed in baculovirus infected Sf9 cells using [32P]ATP incubated for 30 mins prior to ATP addition measured after 20 mins by liquid scintillation counting.
Assay [10] concerns the target Vascular endothelial growth factor receptor 2 (Homo sapiens, UniProt P35968). The assay is described as follows: Inhibition of VEGFR2 using ATP incubated for 30 mins prior to ATP addition measured after 60 mins by fluorimetry.
The target in assay [11] is T1, Epidermal growth factor receptor. The assay is described as follows: Inhibition of EGFR in human A431 cells assessed as inhibition of EGF-stimulated autophosphorylation at 10 nM incubated for 1 hr prior to EGF-induction measured after 15 mins by Western blot analysis. Format: cell-based. The settings on record: A-431. In short, it runs like this: as §1

Receptor tyrosine-protein kinase erbB-2, sequence (P04626 whole entry): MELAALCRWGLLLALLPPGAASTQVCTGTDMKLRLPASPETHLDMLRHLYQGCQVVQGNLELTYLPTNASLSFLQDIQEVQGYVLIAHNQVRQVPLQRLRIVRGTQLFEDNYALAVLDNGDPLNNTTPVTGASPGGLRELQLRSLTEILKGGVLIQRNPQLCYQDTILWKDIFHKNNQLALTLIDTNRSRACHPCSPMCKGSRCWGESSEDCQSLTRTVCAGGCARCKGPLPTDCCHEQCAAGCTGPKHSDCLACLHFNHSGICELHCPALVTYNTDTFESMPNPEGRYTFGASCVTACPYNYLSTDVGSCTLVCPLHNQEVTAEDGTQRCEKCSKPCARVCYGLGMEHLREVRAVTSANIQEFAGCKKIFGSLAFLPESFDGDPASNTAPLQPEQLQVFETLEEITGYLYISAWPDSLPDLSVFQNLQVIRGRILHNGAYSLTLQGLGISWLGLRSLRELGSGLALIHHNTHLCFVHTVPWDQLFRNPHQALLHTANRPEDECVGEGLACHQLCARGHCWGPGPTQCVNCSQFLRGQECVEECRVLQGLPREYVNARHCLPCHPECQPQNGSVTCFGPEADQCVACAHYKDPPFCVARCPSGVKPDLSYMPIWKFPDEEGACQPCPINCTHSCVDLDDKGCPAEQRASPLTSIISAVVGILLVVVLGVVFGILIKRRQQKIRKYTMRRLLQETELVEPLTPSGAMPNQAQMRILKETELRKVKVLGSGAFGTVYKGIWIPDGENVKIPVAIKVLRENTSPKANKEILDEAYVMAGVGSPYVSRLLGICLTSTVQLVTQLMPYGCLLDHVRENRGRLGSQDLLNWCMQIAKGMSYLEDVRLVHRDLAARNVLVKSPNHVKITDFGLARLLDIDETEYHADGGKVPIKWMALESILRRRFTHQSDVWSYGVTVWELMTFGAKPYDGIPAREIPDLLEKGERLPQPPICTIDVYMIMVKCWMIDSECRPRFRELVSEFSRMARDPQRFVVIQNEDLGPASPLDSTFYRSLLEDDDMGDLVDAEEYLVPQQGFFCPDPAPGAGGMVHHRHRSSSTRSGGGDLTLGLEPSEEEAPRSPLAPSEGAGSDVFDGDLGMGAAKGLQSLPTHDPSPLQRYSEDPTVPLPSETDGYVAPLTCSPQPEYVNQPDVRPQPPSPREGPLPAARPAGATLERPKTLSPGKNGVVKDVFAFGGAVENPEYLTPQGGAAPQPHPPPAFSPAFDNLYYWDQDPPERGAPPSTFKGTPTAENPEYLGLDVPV
Vascular endothelial growth factor receptor 2, sequence (P35968 whole entry): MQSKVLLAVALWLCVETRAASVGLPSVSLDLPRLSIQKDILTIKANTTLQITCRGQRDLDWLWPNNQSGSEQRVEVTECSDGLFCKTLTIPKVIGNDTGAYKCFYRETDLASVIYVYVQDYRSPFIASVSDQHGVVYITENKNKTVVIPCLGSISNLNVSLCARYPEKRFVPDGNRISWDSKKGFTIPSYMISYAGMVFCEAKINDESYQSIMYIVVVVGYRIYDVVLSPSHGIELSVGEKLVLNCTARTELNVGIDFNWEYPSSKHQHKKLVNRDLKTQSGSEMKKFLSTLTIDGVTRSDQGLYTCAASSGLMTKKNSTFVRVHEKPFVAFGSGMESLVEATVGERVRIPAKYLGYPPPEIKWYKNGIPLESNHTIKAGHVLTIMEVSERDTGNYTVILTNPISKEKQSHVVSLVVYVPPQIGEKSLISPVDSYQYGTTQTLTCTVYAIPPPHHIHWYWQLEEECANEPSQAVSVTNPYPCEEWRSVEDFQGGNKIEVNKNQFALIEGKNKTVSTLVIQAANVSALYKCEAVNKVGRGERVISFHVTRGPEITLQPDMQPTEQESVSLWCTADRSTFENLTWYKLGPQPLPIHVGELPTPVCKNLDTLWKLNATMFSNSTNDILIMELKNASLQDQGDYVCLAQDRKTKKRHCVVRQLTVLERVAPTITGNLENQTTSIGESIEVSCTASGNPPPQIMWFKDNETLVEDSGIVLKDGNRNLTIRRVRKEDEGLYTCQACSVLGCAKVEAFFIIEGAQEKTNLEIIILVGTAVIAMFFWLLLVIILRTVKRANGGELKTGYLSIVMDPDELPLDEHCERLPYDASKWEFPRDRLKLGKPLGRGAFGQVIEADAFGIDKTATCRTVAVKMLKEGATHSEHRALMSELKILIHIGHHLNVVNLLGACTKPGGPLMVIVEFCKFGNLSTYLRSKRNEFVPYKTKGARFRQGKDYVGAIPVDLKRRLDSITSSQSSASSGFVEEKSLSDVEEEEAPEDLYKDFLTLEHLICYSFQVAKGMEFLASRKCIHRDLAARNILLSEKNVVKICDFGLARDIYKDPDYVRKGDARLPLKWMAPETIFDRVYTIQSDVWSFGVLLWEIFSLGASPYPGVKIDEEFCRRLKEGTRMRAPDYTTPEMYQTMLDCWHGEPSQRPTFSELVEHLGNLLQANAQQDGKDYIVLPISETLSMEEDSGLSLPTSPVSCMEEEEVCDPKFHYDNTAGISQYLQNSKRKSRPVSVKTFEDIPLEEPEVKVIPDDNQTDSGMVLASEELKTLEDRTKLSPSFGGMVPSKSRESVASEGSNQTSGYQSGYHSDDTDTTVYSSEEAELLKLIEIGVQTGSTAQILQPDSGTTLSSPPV
T1 sequence (P00533 whole entry): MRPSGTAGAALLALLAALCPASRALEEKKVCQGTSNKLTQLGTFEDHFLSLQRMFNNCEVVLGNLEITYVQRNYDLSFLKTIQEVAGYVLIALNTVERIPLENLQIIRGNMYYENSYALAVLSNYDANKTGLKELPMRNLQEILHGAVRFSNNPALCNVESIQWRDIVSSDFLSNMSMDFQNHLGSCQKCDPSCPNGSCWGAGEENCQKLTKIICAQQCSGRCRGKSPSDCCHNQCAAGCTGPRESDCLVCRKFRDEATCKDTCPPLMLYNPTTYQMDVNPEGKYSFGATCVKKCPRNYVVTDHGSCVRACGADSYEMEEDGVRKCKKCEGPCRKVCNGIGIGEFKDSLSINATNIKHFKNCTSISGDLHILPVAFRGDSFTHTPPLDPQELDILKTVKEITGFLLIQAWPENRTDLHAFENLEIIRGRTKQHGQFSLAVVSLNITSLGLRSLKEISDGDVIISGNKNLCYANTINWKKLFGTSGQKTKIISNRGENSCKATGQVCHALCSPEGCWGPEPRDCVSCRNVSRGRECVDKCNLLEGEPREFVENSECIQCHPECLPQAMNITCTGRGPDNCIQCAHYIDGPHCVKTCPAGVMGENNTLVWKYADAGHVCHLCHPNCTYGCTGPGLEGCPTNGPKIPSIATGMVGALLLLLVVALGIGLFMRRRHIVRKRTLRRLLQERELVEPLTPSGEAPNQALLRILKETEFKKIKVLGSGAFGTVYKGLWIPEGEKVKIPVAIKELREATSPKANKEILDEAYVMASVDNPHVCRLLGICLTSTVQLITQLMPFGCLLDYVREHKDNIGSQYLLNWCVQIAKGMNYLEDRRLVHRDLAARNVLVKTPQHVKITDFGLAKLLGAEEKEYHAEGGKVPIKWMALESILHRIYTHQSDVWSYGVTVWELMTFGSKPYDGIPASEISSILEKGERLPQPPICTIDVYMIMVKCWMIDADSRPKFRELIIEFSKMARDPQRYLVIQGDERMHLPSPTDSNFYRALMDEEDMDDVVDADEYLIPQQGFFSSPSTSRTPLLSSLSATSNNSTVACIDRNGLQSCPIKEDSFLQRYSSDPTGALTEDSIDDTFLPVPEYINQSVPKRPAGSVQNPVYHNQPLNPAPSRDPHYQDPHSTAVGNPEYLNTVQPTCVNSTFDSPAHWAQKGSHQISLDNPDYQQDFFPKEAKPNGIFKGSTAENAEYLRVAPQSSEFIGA

As for `COc1cc2ncnc(Nc3cccc(Br)c3)c2cc1OC`, the IC50 in the assay on A-431 is 2.26 µg/mL (≈ 6.27 µM); in the assay with MCF7 [1] it was 3.21 µg/mL (≈ 8.91 µM); in the assay on A549 [2], 8.13 µg/mL (≈ 22.6 µM).
Regarding `Clc1cccc(Nc2ncnc3ccc(NCc4ccc5c(c4)OCCCO5)cc23)c1`, the IC50 in assay [3] worked out at 216 nM; with B16-F10 [4], 2.14 µg/mL (≈ 4.94 µM); with A-431, 2.59 µg/mL (≈ 5.98 µM); in the assay on MCF7 [1], 4.28 µg/mL (≈ 9.89 µM); with A549 [2], 31 µg/mL (≈ 71.7 µM). For the same molecule, the inhibition result in assay [5] was “Active”.
Take `Clc1cccc(Nc2ncnc3ccc(NCc4ccc5c(c4)OCCO5)cc23)c1`: the results for the IC50 in the assay on B16-F10 [4] and in the assay with MCF7 [1] were 16.3 µg/mL (≈ 39 µM) and 23.1 µg/mL (≈ 55.3 µM), respectively.
As for `O=C(Nc1ccc2ncnc(Nc3cccc(Br)c3)c2c1)C1COc2ccccc2O1` (stereo unspecified), the IC50 was 3680 nM in [3]; 50.1 µg/mL (≈ 105 µM) with B16-F10 [4]; 42.9 µg/mL (≈ 89.9 µM) in the assay on A-431; above 100 µg/mL in the assay on MCF7 [1]; 73.8 µg/mL (≈ 155 µM) with A549 [2]. Besides, the inhibition result in assay [5] is “Active”. Also, in the assay on MCF7 [6], the inhibition of growth at 10 µg/mL is below 50%.
As for `Brc1cccc(Nc2ncnc3ccc(NCc4ccc5c(c4)OCCO5)cc23)c1`, the 50% inhibitory concentration (IC50) in assay [3] is 1020 nM; in the assay on B16-F10 [4], 12 µg/mL (≈ 25.9 µM); in the assay with A-431 it was 12.5 µg/mL (≈ 27.1 µM); in the assay on MCF7 [1], 10.7 µg/mL (≈ 23.1 µM); with A549 [2], 58.3 µg/mL (≈ 126 µM).
As for `O=C(Nc1ccc2ncnc(Nc3cccc(Cl)c3)c2c1)c1cccc2c1OCCO2`, the inhibition of growth at 10 µg/mL with A549 [7] and in the assay with MCF7 [6] was below 50% in each case. Moreover, the half-inhibitory concentration (IC50) in assay [3] is 1290 nM; in the assay with B16-F10 [4], 9.86 µg/mL (≈ 22.8 µM); in the assay with A-431, 46.6 µg/mL (≈ 108 µM); in the assay with MCF7 [1], above 100 µg/mL; with A549 [2] it was above 100 µg/mL.
For `O=C(Nc1ccc2ncnc(Nc3cccc(Cl)c3)c2c1)C1COc2ccccc2O1` (stereo unspecified), the IC50 in [3] was 2750 nM; with B16-F10 [4] it was above 100 µg/mL; with A-431 it was 19.9 µg/mL (≈ 45.9 µM); with MCF7 [1], 52.2 µg/mL (≈ 121 µM); with A549 [2], 61.2 µg/mL (≈ 141 µM). For the same molecule, in the assay with B16-F10 [8], the inhibition of growth at 10 µg/mL was below 50%.
As for `O=C(Nc1ccc2ncnc(Nc3cccc(Br)c3)c2c1)c1cccc2c1OCCO2`, the half-inhibitory concentration (IC50) is 1630 nM in assay [3]; above 100 µg/mL in the assay with B16-F10 [4]; 20.3 µg/mL (≈ 42.6 µM) with A-431; 59.5 µg/mL (≈ 125 µM) in the assay with MCF7 [1]; 84 µg/mL (≈ 176 µM) in the assay with A549 [2]. The inhibition of growth at 10 µg/mL in the assay with B16-F10 [8] is below 50%.
As to `Clc1cccc(Nc2ncnc3ccc(NCc4ccc5c(c4)OCO5)cc23)c1`, the IC50 in assay [9] is 6500 nM; with MCF7 [1], 7.36 µg/mL (≈ 18.2 µM); in [10], above 10000 nM.
For `Brc1cccc(Nc2ncnc3ccc(NCc4ccc5c(c4)OCCCO5)cc23)c1`, the IC50 worked out at 4800 nM in assay [9]; 98 nM in assay [3]; 1.99 µg/mL (≈ 4.17 µM) with B16-F10 [4]; 2.77 µg/mL (≈ 5.8 µM) in the assay with A-431; 5.02 µg/mL (≈ 10.5 µM) in the assay with MCF7 [1]; 15.5 µg/mL (≈ 32.5 µM) in the assay on A549 [2]. Besides, the concentration for half-maximal inhibition (IC50) in assay [10] was above 10000 nM. The inhibition entry in assay [11] and in assay [5] was “Active” throughout.
For the molecule `Brc1cccc(Nc2ncnc3ccc(NCc4ccc5c(c4)OCCCCO5)cc23)c1`, the 50% inhibitory concentration (IC50) in assay [3] is 1140 nM; with B16-F10 [4], 20.6 µg/mL (≈ 42 µM); with A-431, 15 µg/mL (≈ 30.6 µM); in the assay on MCF7 [1], 32.1 µg/mL (≈ 65.2 µM); in the assay with A549 [2] it was above 100 µg/mL.
On the same counts, the results for `Brc1cccc(Nc2ncnc3ccc(NCc4ccc5c(c4)OCO5)cc23)c1` are 630 nM, 3.62 µg/mL (≈ 8.06 µM), 6.82 µg/mL (≈ 15.2 µM), 14.5 µg/mL (≈ 32.2 µM) and 68.7 µg/mL (≈ 153 µM).
As to `Clc1cccc(Nc2ncnc3ccc(NCc4ccc5c(c4)OCCCCO5)cc23)c1`, the IC50 in assay [9] is above 10000 nM; in [3], 920 nM; in the assay with B16-F10 [4], 17.5 µg/mL (≈ 39.1 µM); in the assay with A-431, 13.3 µg/mL (≈ 29.8 µM); in the assay with MCF7 [1] it was 21.3 µg/mL (≈ 47.7 µM); in the assay with A549 [2] it was 44.8 µg/mL (≈ 100 µM). In assay [10], this molecule gave a half-maximal inhibitory concentration (IC50) above 10000 nM.
